The source of these data is PMC3488162 (The Journal of investigative dermatology, 2012).

Entries after “also recorded” stand apart in the source; their conditions may differ.

One series concerns Sap. As to conditions: ref Korting et al., 1999; cited from earlier work.
In series [1] the test system is C. albicans. The series can be described thus: Flow cytometric antimicrobial killing assay. As to conditions: for depolarized fungal cells in a population: 1:6 diluted Schaedler broth, DiBAC4(3), flow cytometry, means of one representative experiment in triplicate; for antifungal activity compared between hGAPDH (2-32), LL-37 and hBD-3: 10 μg/ml each. The format is cell-based, Candida albicans. The gist of the method: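 Candida albicans (strains 143, 277, 526 and SC5314; 1.5×10^6 cells) incubated at 37°C in 1:6-diluted Schaedler broth with test peptide or reference antimicrobial peptides at 10 μg/ml, dissolved in 0.01% acetic acid. Solvent-only controls. After 90 min, DiBAC4(3) membrane-potential dye added for 10 min; cells pelleted and resuspended in PBS. Percentage of depolarized cells counted by flow cytometry, 10,000 events per sample.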

The test system of another series is E. coli. Put plainly: Flow cytometric antimicrobial killing assay. The format is cell-based, E. coli ATCC 25922. The conditions noted are these: 90 min, 37°C. The gist of the method: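 E. coli ATCC 25922 (1.5×10^6 cells) in 1:6 diluted Schaedler broth at 37°C. Peptides dissolved in 0.01% acetic acid and added at 10 μg/ml; solvent served as viability control. After 90 min, DiBAC4(3) added for 10 min, cells spun and resuspended in PBS. Percentage of depolarised cells counted by flow cytometry over 10 000 events. One representative experiment run in triplicate.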
In general terms: A flow cytometer gives signals particle by particle.

The test system of the next series is E. coli BL21. The series can be described thus: Broth microdilution, E. coli BL21. The series is classed as cell-based. The conditions noted are these: data not shown. In general terms: Broth dilution looks for growth in wells or tubes with falling amounts of substance.
The test system of a further series is P. aeruginosa PAO. The series can be described thus: Broth microdilution, P. aeruginosa PAO. The conditions noted are these: data not shown. The format is cell-based.
Series [2] concerns P. aeruginosa clinical isolate. Put plainly: Broth microdilution, P. aeruginosa clinical isolate. The format is cell-based. The conditions noted are these: data not shown.
Series [3] has as its system C. albicans. Put plainly: Broth microdilution, C. albicans. The format is cell-based, Candida albicans. The conditions noted are these: data not shown.
Series [4] relates to C. albicans. Put plainly: Radial diffusion test, C. albicans. The format is cell-based, Candida albicans. The conditions noted are these: different media.
The target of a further series is Sap2p (Candida albicans, UniProt P0CS83). Put plainly: Sap inhibition assay, Sap2. The series is classed as biochemical, C. albicans. As to conditions: as stated in abstract.
Chain of Sap2p (P0CS83 57-398): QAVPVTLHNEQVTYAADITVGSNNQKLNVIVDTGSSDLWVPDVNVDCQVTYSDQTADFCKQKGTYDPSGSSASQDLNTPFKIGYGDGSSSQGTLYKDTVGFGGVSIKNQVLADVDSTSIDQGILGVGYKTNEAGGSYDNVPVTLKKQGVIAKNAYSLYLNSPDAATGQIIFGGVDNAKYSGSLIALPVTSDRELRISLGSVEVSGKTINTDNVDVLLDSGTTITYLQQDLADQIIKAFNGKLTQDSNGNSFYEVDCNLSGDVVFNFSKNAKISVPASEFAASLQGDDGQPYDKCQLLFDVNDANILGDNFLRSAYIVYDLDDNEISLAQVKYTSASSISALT
The next series relates to C. albicans SC5314. Put plainly: Electron microscopy of C. albicans. The format is cell-based, Candida albicans. The conditions noted are these: 125 μg/ml, 24 h, 37 °C. The gist of the method: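 About 10^6 SC5314 cells/ml held with 125 μg/ml test compound for 24 h at 37 °C, beside an untreated control. Pellets fixed in 2.5% glutaraldehyde/2% formaldehyde (0.05 M phosphate, pH 7.3), post-fixed in 1% OsO4 and embedded in glycid ether. Sections of 20–30 nm stained with uranyl acetate and viewed by transmission EM.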

The test system of a further series is TR146 epithelial cells. The series can be described thus: LDH release by uninfected epithelial cells. The format is cell-based, human. The gist of the method: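 TR146 buccal cells grown in DMEM with 10% FCS at 37°C, 5% CO2. Tests run in antibiotic-free medium with 5, 10, 50, 100 or 125 μg/ml test compound for 12 and 24 h. Damage read as LDH release. Standard LDH samples spiked with 5 and 125 μg/ml test compound checked for assay interference.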
Background: LDH leaks from cells whose membrane has failed.

Series [5] relates to RHE (TR146) infected with C. albicans SC5314. Put plainly: Histology of reconstituted human oral epithelium. As to conditions: 125 μg/ml, 18 h after infection with C. albicans SC5314. The series is classed as cell-based. A digest of the protocol:
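Multilayer oral RHE infected with 2×10^6 C. albicans SC5314 in 3 g/l TSB/10 mM sodium phosphate, pH 7.2. Test compound at 5–125 μg/ml or none, for 12 and 18 h at 37 °C in 5% CO2 with 100% humidity. Light microscopy scored on 50 sections from five sites per epithelium.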

For the next series, the system named is C. albicans cells. The format is cell-based, Candida albicans. The conditions noted are these: external (5 μg/ml) and endogenous peptide; oral RHE, 12 h; immunofluorescence. A digest of the protocol:
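Oral RHE infected with 2×10^6 C. albicans SC5314 in TSB/10 mM sodium phosphate, pH 7.2, with or without 5 μg/ml peptide, for 12 h. Tissue cryofixed; 5-μm sections fixed in PLP, blocked with donkey serum. Stained with affinity-purified rabbit anti-peptide antibody (1:50) and human anti-C. albicans serum (1:60), then Dylight 549/Cy5 secondaries and YOPRO nuclear stain. Confocal imaging at ×400 and ×250.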

Series [6] has as its system C. albicans. The series can be described thus: Annexin V-FITC / propidium iodide staining, apoptotic and necrotic marker. The series is classed as cell-based, Candida albicans.
The subject of series [7] is IL-8 secretion of epithelial cells. The series can be described thus: IL-8 secretion by epithelial cells. The format is cell-based, human. As to conditions: 5 μg/ml, 12 h, n = 6. A digest of the protocol: (§1)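 Epithelial cells infected or not with C. albicans SC5314, with or without 5 μg/ml test compound, for 12 h. Cytokine in culture supernatants measured by DuoSet sandwich ELISA. Data are means±SD of duplicate assays from three experiments; 2-tailed paired t test, n = 6.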

The test system of series [8] is GM-CSF secretion of epithelial cells. The series can be described thus: GM-CSF secretion by epithelial cells. The conditions noted are these: uninfected epithelial cells; 5 μg/ml; 12 h; n = 6. The format is cell-based, human. A digest of the protocol: as §1
Series [9] has as its system TLR4 mRNA expression of epithelial cells. The series can be described thus: Epithelial TLR4 mRNA expression. The series is classed as cell-based, human. The conditions noted are these: 5 μg/ml, 12 h, n = 6. A digest of the protocol:
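Epithelial cells infected or not with C. albicans SC5314, with or without 5 μg/ml test compound, for 12 h. Total RNA extracted; cDNA made from 1 μg RNA with SuperScript III. qPCR run in duplicate using mean Ct, normalised to a housekeeping gene. Data are means±SD of duplicate assays from three experiments; 2-tailed paired t test, n = 6.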

For a further series, the target named is Sap1p (Candida albicans, UniProt P0CY27). The conditions noted are these: as stated in abstract.
Chain of Sap1p (P0CY27 51-391): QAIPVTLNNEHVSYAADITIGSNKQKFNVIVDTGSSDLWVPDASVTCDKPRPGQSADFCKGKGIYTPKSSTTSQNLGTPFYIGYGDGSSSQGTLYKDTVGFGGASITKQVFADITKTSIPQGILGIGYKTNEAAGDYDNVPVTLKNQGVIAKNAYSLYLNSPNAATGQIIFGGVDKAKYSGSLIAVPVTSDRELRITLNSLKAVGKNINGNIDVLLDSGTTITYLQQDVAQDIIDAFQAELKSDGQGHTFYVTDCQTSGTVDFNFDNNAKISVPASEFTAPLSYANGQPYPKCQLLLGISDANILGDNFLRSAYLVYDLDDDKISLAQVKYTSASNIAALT
The subject of the next series is GAPDH. As to conditions: ref Mookherjee et al., 2009; cited from earlier work.
Series [10] deals with C. albicans. As to conditions: ref Wu et al., 1999, cited from earlier work.
The next series concerns Sap2. The conditions noted are these: ref Wu et al., 1999, cited from earlier work.
The mark [11] stands for this setting: epithelial cells infected with C. albicans SC5314.

Take `CC(C)(C)NC(=O)[C@@H]1CN(Cc2cccnc2)CCN1C[C@@H](O)C[C@@H](Cc1ccccc1)C(=O)N[C@H]1c2ccccc2C[C@H]1O` [indinavir]: the “inhibition of Sap activity” value in the series on Sap was “inhibit Sap activity”.
Turning to `CC(C)(C)NC(=O)[C@@H]1C[C@@H]2CCCC[C@@H]2CN1C[C@@H](O)[C@H](Cc1ccccc1)NC(=O)[C@H](CC(N)=O)NC(=O)c1ccc2ccccc2n1` [saquinavir], in the series with Sap, the “inhibition of Sap activity” value is given as “inhibit Sap activity”.
In the case of “GKVKVGVNGFGRIGRLVTRAAFNSGKVDIVA [hGAPDH (2-32)]”, in the series on C. albicans [1] (C. albicans SC5314, 5, 10, 50, 100 and 125 μg/ml, 90 min), the “dose dependence of antifungal effect” value is “dose dependent”. Further, the “effectiveness in killing assay” value in the series on C. albicans [1] (C. albicans, 5 μg/ml) is given as “not very effective”. The “depolarized fungal cells in a population” value is listed as 45% with C. albicans [1] (C. albicans, 10 µg/ml (3.1 µM), 90 min, 37°C) and 90% in the series on C. albicans [1] (C. albicans, 100 µg/ml, 90 min, 37°C). In addition, in the series with C. albicans [1] (C. albicans, 90 min, 37°C), the “antifungal activity compared between hGAPDH (2-32), LL-37 and hBD-3” value was “not significantly different”. The “depolarizing of the fungi in a population” value in the series with C. albicans [1] (two of the four tested C. albicans strains, 10 μg/ml, 90 min, 37°C) is “approximately 50%”. In addition, the “sensitivity of C. albicans strains” value with C. albicans [1] (two other of the four tested C. albicans strains, 10 μg/ml, 90 min, 37°C) is recorded as “slightly lower sensitivity”. Besides, the “antibacterial activity compared with LL-37 and hBD-3” value in the series on E. coli (10 μg/ml each) is on record as “less active against E. coli”. In the series with E. coli (10 μg/ml, 1:6 diluted Schaedler broth), the antibacterial activity entry is reported as “potent antibacterial activity”. Further, the “growth inhibition (MIC 100%)” value (in the series on E. coli BL21; in the series on P. aeruginosa PAO; in series [2]; in the series on C. albicans [3]) was “micromolar concentrations” each time. In addition, the antifungal activity entry in the series with C. albicans [4] is listed as “antifungal activity was also demonstrated”. Also, the “ED50, inhibition of Sap activity” value is 200 µg/mL on Sap2p and 160 µg/mL at Sap1p. In addition, the “ultrastructural changes of C. albicans morphology” value with C. albicans SC5314 is “distinct changes of the cell wall, plasma membrane and the cytoplasm; also recorded: enlargement of the fungal cytoplasmic vacuoles, disorganization of the internal organelles and the appearance of yeasts with an empty cytoplasm resembling necrotic ghost cells”. Also, in the series on TR146 epithelial cells (low concentrations), the toxic mucosal effects result was “without any toxic mucosal effects”. Further, in the series with TR146 epithelial cells (uninfected epithelial cells, LDH release), the “toxicity on mammalian cells” value is “low toxicity”. In addition, the “morphological alterations of infected RHE” value in [5] was “far less marked morphological alterations”. Further, the “number of yeast cells on the mucosal surface” value in series [5] is “decreased”. The “spongiosis and invasion of keratinocytes by yeast cells” value in series [5] is “inhibited”. In addition, the “edema in infected RHE” value in [5] (uppermost keratinocyte layers) is “mild edema”. Also, the “affinity to C. albicans cells” value in the series with C. albicans cells was “strong affinity”. Besides, the “internalization by fungal cells” value in the series on C. albicans cells is recorded as “internalization by the fungal cells”. The “protoplasts with peripheral annexin V-FITC fluorescence (apoptosis)” value in the series on C. albicans [6] (5 μg/ml, 1 h, 37°, 300 fungal cells) was 31%. In the series with C. albicans [6] (treated for longer time with 5 μg/ml or at higher doses), the “cellular changes after longer treatment or higher doses” value is “cellular changes characteristic of necrosis”. Also, the values for the IL-8 secretion result in [7] (setting [11]) and in [7] (uninfected epithelial cells) were “even increased” and “increased secretion”, respectively. Moreover, the GM-CSF secretion entry in series [8] is reported as “increased secretion”. Besides, in [9] (setting [11]), the TLR4 expression entry is “increased”. Also, in [9] (uninfected epithelial cells, vs PBS treated controls), the “TLR4 mRNA expression” value is listed as “increased”.
For the compound “LL-37: antimicrobial peptide LL-37 (Innovagen, Lund, Sweden); human cathelicidin (LLGDFFRKSKEKIGKEFKRIVQRIKDFLRNLVPRTES; Antibacterial peptide LL-37; UniProt P49913 134-170, looked up)”, the “GAPDH as mononuclear cell receptor” value in the series with GAPDH was “GAPDH is relevant for the functioning”.
Take “hBD-3: antimicrobial peptide hBD-3 (Peptide Institute, Osaka, Japan) (GIINTLQKYYCRVRGGRCAVLSCLPKEEQIGKCSTRGRKCCRRKK; UniProt P81534 23-67, looked up) [reference compound]”: in the series with C. albicans [1] (C. albicans, 90 min, 37°C), the “antifungal activity compared between hGAPDH (2-32), LL-37 and hBD-3” value is “not significantly different”.
Turning to “lysozyme: antimicrobial protein ubiquitous in human mucosal secretions such as saliva”, in the series with C. albicans [10] (higher concentrations), the “killing of C. albicans” value is given as “killing the organism”. In addition, the “growth of C. albicans” value with C. albicans [10] is “inhibited the growth”. The “production of Sap” value in the series on Sap2 (lower concentrations) is listed as “decreasing the production”. Besides, the “secretion of the isoenzyme Sap2” value in the series on Sap2 was “decreased”.
